According to ChEMBL document CHEMBL1208737, “Synthesis and in vitro evaluation of N-alkyl-3-hydroxy-3-(2-imino-3-methyl-5-oxoimidazolidin-4-yl)indolin-2-one analogs as potential anticancer agents” (2010):

Legend:
Assay type in all cases: functional
HL-60(TB) = experiment: Growth inhibition of human HL-60(TB) cells by sulforhodamine B assay
Method in brief: (§1)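 Five-dose response testing across a 57-line human tumour panel (leukemia, non-small cell lung, colon, CNS, melanoma, ovarian, renal, prostate, breast), done after a single-dose primary screen run per the NCI method. Effect plotted against log10 molar drug concentration for each cell line. GI50 is the concentration giving a 50% reduction in net protein increase versus control cells.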

SF-295 = experiment: Growth inhibition of human SF295 cells by sulforhodamine B assay; method in brief: as §1
SN12C = experiment: Growth inhibition of human SN12C cells by sulforhodamine B assay; method in brief: as §1
[1] = Growth inhibition of human […] cells by sulforhodamine B assay; method in brief: as §1
786-0 = experiment: Growth inhibition of human 786-0 cells by sulforhodamine B assay; method in brief: as §1
CAKI-1 = experiment: Growth inhibition of human Caki1 cells by sulforhodamine B assay; method in brief: as §1
[2] = Growth inhibition of human Hs 578T cells by sulforhodamine B assay; method in brief: as §1
HOP-62 = experiment: Growth inhibition of human HOP62 cells by sulforhodamine B assay; method in brief: as §1
SK-MEL-2 = experiment: Growth inhibition of human SK-MEL-2 cells by sulforhodamine B assay; method in brief: as §1
M14 = experiment: Growth inhibition of human M14 cells by sulforhodamine B assay; method in brief: as §1
CCRF-CEM = experiment: Growth inhibition of human CCRF-CEM cells by sulforhodamine B assay; method in brief: as §1
SW-620 = experiment: Growth inhibition of human SW620 cells by sulforhodamine B assay; method in brief: as §1
SNB-19 = experiment: Growth inhibition of human SNB19 cells by sulforhodamine B assay; method in brief: as §1
OVCAR-3 = experiment: Growth inhibition of human OVCAR-3 cells by sulforhodamine B assay; method in brief: as §1
SK-OV-3 = experiment: Growth inhibition of human SKOV3 cells by sulforhodamine B assay; method in brief: as §1
MCF7 = experiment: Growth inhibition of human MCF7 cells by sulforhodamine B assay; method in brief: as §1
OVCAR-5 = experiment: Growth inhibition of human OVCAR5 cells by sulforhodamine B assay; method in brief: as §1
SNB-75 = experiment: Growth inhibition of human SNB75 cells by sulforhodamine B assay; method in brief: as §1
SK-MEL-28 = experiment: Growth inhibition of human SK-MEL-28 cells by sulforhodamine B assay; method in brief: as §1
SF-268 = experiment: Growth inhibition of human SF268 cells by sulforhodamine B assay; method in brief: as §1
NCI-H226 = experiment: Growth inhibition of human NCI-H226 cells by sulforhodamine B assay; method in brief: as §1
MOLT-4 = experiment: Growth inhibition of human MOLT4 cells by sulforhodamine B assay; method in brief: as §1
ACHN = experiment: Growth inhibition of human ACHN cells by sulforhodamine B assay; method in brief: as §1
NCI-H460 = experiment: Growth inhibition of human NCI-H460 cells by sulforhodamine B assay; method in brief: as §1
HCT-116 = experiment: Growth inhibition of human HCT116 cells by sulforhodamine B assay; method in brief: as §1
LOX IMVI = experiment: Growth inhibition of human LOXIMVI cells by sulforhodamine B assay
Method in brief: (§2)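 Five-dose response testing across the 57-line human tumour panel. Growth effect was plotted against log10 drug concentration for each cell line. GI50 is the molar concentration giving a 50% reduction in net protein increase relative to untreated control cells. TGI (total growth inhibition) and LC50 (concentration lethal to 50% of cells) were read from the same curves.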

IGROV-1 = experiment: Growth inhibition of human IGROV1 cells by sulforhodamine B assay; method in brief: as §1
MDA-MB-468 = experiment: Growth inhibition of human MDA-MB-468 cells by sulforhodamine B assay; method in brief: as §1
EKVX = experiment: Growth inhibition of human EKVX cells by sulforhodamine B assay; method in brief: as §1
SF-539 = experiment: Growth inhibition of human SF539 cells by sulforhodamine B assay; method in brief: as §1
MDA-MB-435 = experiment: Growth inhibition of human MDA-MB-435 cells by sulforhodamine B assay; method in brief: as §1
PC-3 = experiment: Growth inhibition of human PC3 cells by sulforhodamine B assay; method in brief: as §1
HCT-15 = experiment: Growth inhibition of human HCT15 cells by sulforhodamine B assay; method in brief: as §1
TK-10 = experiment: Growth inhibition of human TK10 cells by sulforhodamine B assay
Method in brief: (§3)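 Part of a 57-line human tumour cell panel run at five doses. Growth effect was plotted against log10 molar drug concentration for each cell line. GI50 is the concentration giving a 50% reduction in net protein increase relative to untreated control cells, read from the dose-response curve.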

OVCAR-8 = experiment: Growth inhibition of human OVCAR8 cells by sulforhodamine B assay; method in brief: as §1
MDA-MB-231 = experiment: Growth inhibition of human MDA-MB-231 cells by sulforhodamine B assay; method in brief: as §1
HT-29 = experiment: Growth inhibition of human HT-29 cells by sulforhodamine B assay; method in brief: as §1
DU-145 = experiment: Growth inhibition of human DU145 cells by sulforhodamine B assay; method in brief: as §1
UO-31 = experiment: Growth inhibition of human UO31 cells by sulforhodamine B assay; method in brief: as §3
Malme-3M = experiment: Growth inhibition of human MALME-3M cells by sulforhodamine B assay; method in brief: as §1
OVCAR-4 = experiment: Growth inhibition of human OVCAR4 cells by sulforhodamine B assay; method in brief: as §1
NCI/ADR-RES = experiment: Growth inhibition of human NCI/ADR-RES cells by sulforhodamine B assay; method in brief: as §1
A549 = experiment: Growth inhibition of human A549 cells by sulforhodamine B assay; method in brief: as §2
[3] = read-out: LC50 (the source's name)

## COc1ccc(CN2C(=O)C(O)(C3C(=O)NC(=N)N3C)c3ccccc32)cc1 (stereo unspecified)
HL-60(TB)
  GI50: 4.91 µM
  LC50: > 100 µM
SF-295
  GI50: 26 µM
SF-295; [3]
  CC50: > 100 µM
SN12C
  GI50: > 100 µM
SN12C; [3]
  CC50: > 100 µM
[1]
  GI50: 2.87 µM
[1]; [3]
  CC50: > 100 µM
786-0
  GI50: 23 µM
786-0; [3]
  CC50: > 100 µM
CAKI-1
  GI50: 53.9 µM
CAKI-1; [3]
  CC50: > 100 µM
[2]
  GI50: 60.3 µM
[2]; [3]
  CC50: > 100 µM
HOP-62
  GI50: 4.31 µM
HOP-62; [3]
  CC50: > 100 µM
SK-MEL-2
  GI50: 95.2 µM
SK-MEL-2; [3]
  CC50: > 100 µM
M14
  GI50: 4.93 µM
  LC50: > 100 µM
CCRF-CEM
  GI50: 2.18 µM
CCRF-CEM; [3]
  CC50: > 100 µM
SW-620
  GI50: 4.12 µM
SW-620; [3]
  CC50: > 100 µM
SNB-19
  GI50: 30.6 µM
SNB-19; [3]
  CC50: > 100 µM
OVCAR-3
  GI50: 2.29 µM
OVCAR-3; [3]
  CC50: 30.1 µM
SK-OV-3
  GI50: 45.5 µM
SK-OV-3; [3]
  CC50: > 100 µM
MCF7
  GI50: 6.93 µM
  LC50 (concentration killing 50% of starting cells): > 100 µM
OVCAR-5
  GI50: 42.1 µM
OVCAR-5; [3]
  CC50: > 100 µM
SNB-75
  GI50: 28.8 µM
SNB-75; [3]
  CC50: > 100 µM
SK-MEL-28
  GI50: 36.9 µM
SK-MEL-28; [3]
  CC50: > 100 µM
SF-268
  GI50: 5 µM
SF-268; [3]
  CC50: > 100 µM
NCI-H226
  GI50: 38.4 µM
NCI-H226; [3]
  CC50: > 100 µM
MOLT-4
  GI50: 4.79 µM
MOLT-4; [3]
  CC50: > 100 µM
ACHN
  GI50: > 100 µM
ACHN; [3]
  CC50: > 100 µM
NCI-H460
  GI50: 29 µM
  LC50: > 100 µM
HCT-116
  GI50: 2.4 µM
  LC50: > 100 µM
LOX IMVI
  GI50: 8.09 µM
LOX IMVI; [3]
  CC50: > 100 µM
IGROV-1
  GI50: 3.26 µM
IGROV-1; [3]
  CC50: > 100 µM
MDA-MB-468
  GI50: 11.6 µM
  LC50 (concentration causing 50% net cell kill): > 100 µM
EKVX
  GI50: 71.7 µM
  LC50: > 100 µM
SF-539
  GI50: 3.73 µM
SF-539; [3]
  CC50: > 100 µM
MDA-MB-435
  GI50: 10.6 µM
MDA-MB-435; [3]
  CC50: > 100 µM
PC-3
  GI50: 46.9 µM
PC-3; [3]
  CC50: > 100 µM
HCT-15
  GI50: 11.8 µM
  LC50 (concentration killing 50% of starting cells): > 100 µM
TK-10
  GI50: > 100 µM
TK-10; [3]
  CC50: > 100 µM
OVCAR-8
  GI50: 3.52 µM
OVCAR-8; [3]
  CC50: > 100 µM
MDA-MB-231
  GI50: 19.4 µM
MDA-MB-231; [3]
  CC50: > 100 µM
HT-29
  GI50: 4.06 µM
  LC50: > 100 µM
DU-145
  GI50: 21.4 µM
DU-145; [3]
  CC50: > 100 µM
UO-31
  GI50: 83.2 µM
UO-31; [3]
  CC50: > 100 µM
Malme-3M
  GI50: 27.4 µM
Malme-3M; [3]
  CC50: > 100 µM
OVCAR-4
  GI50: 7.13 µM
OVCAR-4; [3]
  CC50: > 100 µM
NCI/ADR-RES
  GI50: 1.99 µM
NCI/ADR-RES; [3]
  CC50: > 100 µM
A549
  GI50: 43.6 µM
  LC50: > 100 µM
